Article PMC6583897 (International journal of pharmaceutics, 2018)

How the values were obtained:
CYP3A4 = details: ref Yao et al., 2006; cited from earlier work
HIV-1NL-43 = experiment: Antiviral activity in vitro, TZM-bl luciferase reporter assay; format: cell-based; details: for IC50: Human immunodeficiency virus 1, TZM-bl, 48 h; for times more potent than free parent drug (IC50 ratio): TZM-bl cells, vs free FTC or free EVG
[1] = Pharmacokinetic evaluation after intramuscular injection, plasma LC/MS; format: in vivo, CD-1 mice; details: female, CD-1, mouse, im, 1000 mg/kg
[2] = Hydrolytic release curves, pH 7.4 PBS, 37 °C; format: physicochemical; details: 1 mg/mL, UV-vis
Outline: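 Test conjugates at 1 mg/mL were hydrolysed in 0.1 M phosphate-buffered saline, pH 7.4, with continuous stirring at 37 °C, in triplicate. Samples were taken at 1, 3, 7, 10, 14, 17, 21, 24, 28, 31, 35 and 42 days. Released parent drug was measured by UV absorbance at 300 nm or 320 nm, depending on the drug. Data are mean ± standard deviation (n = 3).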

[3] = ref Ho et al., 2018; cited from earlier work
HIV = details: ref Agarwal et al., 2013; cited from earlier work

CC/C=C\C/C=C\C/C=C\C/C=C\C/C=C\C/C=C\CCC(=O)O [DHA (Docosahexaenoic acid), Docosahexaenoic acid]
inhibitory potency against CYP3A4 among available PUFA options (CYP3A4): greater inhibitory potency

COc1cc2c(cc1Cc1cccc(Cl)c1F)c(=O)c(C(=O)O)cn2[C@H](CO)C(C)C [EVG (Elvitegravir), Elvitegravir]
IC50 (HIV-1NL-43): 30.9 µM | AUC(0-t) [1]: 48300 ng·h/mL | Cmax [1]: 1750 ng/mL | half-life [1]: 9.75 h | k el [1]: 1.97e-05 s⁻¹

CC/C=C/C/C=C/C/C=C/C/C=C/C/C=C/C/C=C\CCC(=O)OCC(C(C)C)n1cc(C(=O)O)c(=O)c2cc(Cc3cccc(Cl)c3F)c(OC)cc21 (stereo not shown) [EVG-DHA, 6-(3-chloro-2-fluorobenzyl)-1-(1-(((4Z,7E,10E,13E,16E,19E)-docosa-4,7,10,13,16,19-hexaenoyl)oxy)-3-methylbutan-2-yl)-7-methoxy-4-oxo-1,4-dihydroquinoline-3-carboxylic acid]
IC50 (HIV-1NL-43): 0.14 µM | times more potent than free parent drug (IC50 ratio) (HIV-1NL-43): ~ 220 times | period of sustained drug release [2]: 30 days

Nc1nc(=O)n([C@@H]2CS[C@H](CO)O2)cc1F [FTC (Emtricitabine), Emtricitabine]
IC50 (HIV-1NL-43): 17.2 µM | AUC(0-t) [1]: 127000 ng·h/mL | Cmax [1]: 41000 ng/mL | half-life [1]: 54.7 h | k el [1]: 3.61e-06 s⁻¹

CC/C=C/C/C=C/C/C=C/C/C=C/C/C=C/C/C=C/CCC(=O)OC[C@@H]1O[C@H](n2cc(F)c(N)nc2=O)CS1 [FTC-DHA, ((2R,5S)-5-(4-amino-5-fluoro-2-oxopyrimidin-1(2H)-yl)-1,3-oxathiolan-2-yl)methyl (4E,7E,10E,13E,16E,19E)-docosa-4,7,10,13,16,19-hexaenoate]
IC50 (HIV-1NL-43): 1.39 µM | times more potent than free parent drug (IC50 ratio) (HIV-1NL-43): ~ 12 times | period of sustained drug release [2]: 21 days

C=C1[C@H](CO)[C@@H](O)C[C@@H]1n1cnc2c(=O)[nH]c(N)nc21 [entecavir]
active antiretroviral released within the first hour [3]: 15–41%

CCCCCCCCCCCCCC(=O)OC[C@@H]1O[C@H](n2cc(F)c(N)nc2=O)CS1 [myristoylated FTC conjugate]
higher anti-HIV activity compared to FTC alone (HIV): 24 times
